# Results reported in ChEMBL document CHEMBL1221221, “Discovering chemical modifiers of oncogene-regulated hematopoietic differentiation” (Nat Chem Biol, 2009).
# Active and inactive are the calls of the source. The calls are words filed in the database; no cut-off is given here.
# Assays:
# Danio rerio [1] = organism: Danio rerio; experiment: Inhibition of heat-induced AML1-ETO protein expression in heterozygous transgenic zebrafish embryo by Western blot analysis; format: functional, organism-based
# In short: (§1)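 Heterozygous Tg(hsp:AML1-ETO) embryos, bred from homozygous transgenic × wild-type crosses, were heat-treated at 39−40 °C for 1 h to induce AE. Lysates were Western blotted with anti-AML1 antibody for AE and also probed for Hsp70, with Akt as the loading reference. Controls were DMSO vehicle, heat-treated wild-type embryos, and unheated transgenic embryos.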
# Danio rerio [2] = organism: Danio rerio; experiment: Inhibition of COX2 in heat-stimulated heterozygous transgenic zebrafish embryo assessed as MPO-positive granulocytic cell accumulation at 25 uM by in situ hybridization analysis
# In short: (§2)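 Heterozygous Tg(hsp:AML1-ETO) embryos given heat treatment at 39−40 °C for 1 h at 16−18 hpf. Compound added in DMSO right at the end of heat treatment, with or without PGE2 (20 μM). Embryos fixed at 36−40 hpf for mpo in situ hybridization of granulocytic cells. Scored as counts of embryos showing the phenotype; unheated transgenic embryos also tested.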
# Danio rerio [3] = organism: Danio rerio; experiment: Inhibition of COX2-mediated decrease in gata1 expression in heterozygous transgenic zebrafish embryo assessed as restoration of gata1 level at 25 uM by in-situ hybridization analysis
# In short: (§3)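 Heterozygous Tg(hsp:AML1-ETO) embryos from homozygous × wild-type crosses. Compound added in DMSO 1 h before heat treatment at 39−40 °C for 1 h at 16−18 hpf. Embryos fixed 90 min after heat treatment, then whole-mount in situ hybridization for gata1 in posterior blood islands. Scored as counts of embryos showing the phenotype. DMSO vehicle control; unheated transgenic embryos for comparison.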
# Danio rerio [4] = organism: Danio rerio; experiment: Inhibition of COX2 in heterozygous transgenic zebrafish embryo assessed as MPO-positive granulocytic cell accumulation at 25 uM by in situ hybridization analysis; in short: as §2
# Danio rerio [5] = organism: Danio rerio; experiment: Inhibition of COX2 in heat-stimulated heterozygous transgenic zebrafish embryo assessed as MPO-positive granulocytic cell accumulation at 25 uM by in situ hybridization analysis in presence of PGE2; in short: as §2
# Danio rerio [6] = organism: Danio rerio; experiment: Inhibition of COX2-mediated decrease in gata1 expression in heat-stimulated heterozygous transgenic zebrafish embryo assessed as restoration of gata1 level at 25 uM by in-situ hybridization analysis; in short: as §3
# Danio rerio [7] = organism: Danio rerio; experiment: Effect on gross morphology of heterozygous transgenic zebrafish embryo at 0.5 uM; format: ADME, organism-based; conditions: in vivo
# [8] = target: Glycogen synthase kinase 3 beta (Danio rerio) (UniProt Q9YH60); experiment: Inhibition of GSK-3-beta-mediated activation of […] signaling in heat-stimulated heterozygous transgenic zebrafish embryo assessed as upregulation of MPO gene expression at 0.5 uM by in-situ hybridization analysis
# Chain of Glycogen synthase kinase 3 beta (Danio rerio) (Q9YH60 as listed by the source): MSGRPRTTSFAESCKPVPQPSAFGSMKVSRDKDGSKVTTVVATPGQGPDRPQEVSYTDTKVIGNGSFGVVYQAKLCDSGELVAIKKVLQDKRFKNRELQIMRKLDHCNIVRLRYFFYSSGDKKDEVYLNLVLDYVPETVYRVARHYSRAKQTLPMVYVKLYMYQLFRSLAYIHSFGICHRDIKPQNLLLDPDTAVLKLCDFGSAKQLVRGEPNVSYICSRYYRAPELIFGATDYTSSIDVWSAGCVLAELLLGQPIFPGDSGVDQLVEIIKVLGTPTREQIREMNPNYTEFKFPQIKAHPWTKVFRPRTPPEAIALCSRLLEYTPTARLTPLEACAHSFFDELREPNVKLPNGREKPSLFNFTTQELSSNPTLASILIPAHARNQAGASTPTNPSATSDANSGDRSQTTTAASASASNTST
# In short: (§4)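 Heterozygous Tg(hsp:AML1-ETO) embryos exposed to the GSK-3β inhibitor from 14 hpf, after gastrulation, then given a mild heat treatment (37 °C, 1 h) or none. DMSO vehicle control. In situ hybridization for gata1 or mpo. Scored as numbers of embryos showing gata1 downregulation or mpo upregulation.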
# [9] = target: Glycogen synthase kinase 3 beta (Danio rerio) (UniProt Q9YH60); experiment: Inhibition of GSK-3-beta-mediated activation of […] signaling in heat-stimulated heterozygous transgenic zebrafish embryo assessed as down-regulation of gata1 gene expression at 0.5 uM by in-situ hybridization analysis; in short: as §4
# [10] = target: Glycogen synthase kinase 3 beta (Danio rerio) (UniProt Q9YH60); experiment: Inhibition of GSK-3-beta-mediated activation of […] signaling in heterozygous transgenic zebrafish embryo assessed as effect on MPO gene expression at 0.5 uM by in-situ hybridization analysis; in short: as §4
# [11] = target: Glycogen synthase kinase 3 beta (Danio rerio) (UniProt Q9YH60); experiment: Inhibition of GSK-3-beta-mediated activation of […] signaling in heterozygous transgenic zebrafish embryo assessed as effect on gata1 gene expression at 0.5 uM by in-situ hybridization analysis; in short: as §4
# Danio rerio [12] = organism: Danio rerio; experiment: Inhibition of Hsp70 expression in heterozygous transgenic zebrafish embryo at 0.5 uM by Western blot analysis; format: functional, organism-based
# In short: (§5)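 Heterozygous Tg(hsp:AML1-ETO) embryos treated with compound or DMSO and heat-treated to induce transgene expression. Lysates examined by Western blot with anti-AML1 antibody for AML1-ETO, and also probed for Hsp70. Akt used as loading reference. Controls were heat-treated wild-type embryos and unheated transgenic embryos.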
# Danio rerio [13] = organism: Danio rerio; experiment: Inhibition of heat-induced AML1-ETO protein expression in heterozygous transgenic zebrafish embryo at 0.5 uM by Western blot analysis; format: functional, organism-based; in short: as §5
# Danio rerio [14] = organism: Danio rerio; experiment: Upregulation of MPO gene expression in 39 to 40 degC heat-stimulated heterozygous transgenic zebrafish embryo after 1 hr by in-situ hybridization analysis; format: functional, organism-based
# Danio rerio [15] = organism: Danio rerio; experiment: Effect on scl gene expression in wild type zebrafish embryo at 20 uM treated 14 hrs post fertilization by in-situ hybridization analysis; format: functional, organism-based
# Danio rerio [16] = organism: Danio rerio; experiment: Induction of AML1-ETO protein translation in 37 degC heat-stimulated heterozygous transgenic zebrafish assessed as phenotype appearance after 1 hr by in-situ hybridization analysis; format: functional, organism-based
# Danio rerio [17] = organism: Danio rerio; experiment: Induction of AML1-ETO protein translation in 39 to 40 degC heat-stimulated heterozygous transgenic zebrafish assessed as phenotype appearance after 1 hr by in-situ hybridization analysis; format: functional, organism-based
# Danio rerio [18] = organism: Danio rerio; experiment: Effect on MPO gene expression in wild type zebrafish embryo at 20 uM treated 14 hrs post fertilization by in-situ hybridization analysis; format: functional, organism-based
# Danio rerio [19] = organism: Danio rerio; experiment: Induction of MPO-positive granulocytic cell accumulation in heat-stimulated heterozygous transgenic zebrafish embryo; format: functional, organism-based
# Danio rerio [20] = organism: Danio rerio; experiment: Downregulation of gata1 gene expression in 39 to 40 degC heat-stimulated heterozygous transgenic zebrafish embryo after 1 hr by in-situ hybridization analysis; format: functional, organism-based
# Danio rerio [21] = organism: Danio rerio; experiment: Effect on gata1 gene expression in wild type zebrafish embryo at 20 uM treated 14 hrs post fertilization by in-situ hybridization analysis; format: functional, organism-based
# Danio rerio [22] = organism: Danio rerio; experiment: Effect on l-plastin gene expression in wild type zebrafish embryo at 20 uM treated 14 hrs post fertilization by in-situ hybridization analysis; format: functional, organism-based
# Danio rerio [23] = organism: Danio rerio; experiment: Inhibition of AML1-ETO protein translation in heterozygous transgenic zebrafish assessed as suppression of phenotype appearance; format: functional, organism-based
# In short: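 Heterozygous Tg(hsp:AML1-ETO) embryos were dechorionated with pronase at 12−16 hpf and kept in E3 buffer, five per well. Compound was added at 20 μM final. One hour later, AE expression was induced by heat shock at 40 °C for 1 h, followed by 90 min at 28.5 °C. Embryos were then fixed and gata1 in situ hybridization was scored in the posterior blood islands.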
# Danio rerio [24] = organism: Danio rerio; experiment: Inhibition of Hsp70 expression in heterozygous transgenic zebrafish embryo at 0.15 uM by Western blot analysis; format: functional, organism-based; in short: as §1
# Danio rerio [25] = organism: Danio rerio; experiment: Inhibition of COX2 in heterozygous transgenic zebrafish embryo assessed as MPO-positive granulocytic cell accumulation at 20 uM by in situ hybridization analysis; in short: as §2
# Danio rerio [26] = organism: Danio rerio; experiment: Inhibition of COX2 in heat-stimulated heterozygous transgenic zebrafish embryo assessed as MPO-positive granulocytic cell accumulation at 20 uM by in situ hybridization analysis in presence of PGE2; in short: as §2
# Danio rerio [27] = organism: Danio rerio; experiment: Inhibition of COX2-mediated decrease in gata1 expression in heat-stimulated heterozygous transgenic zebrafish embryo assessed as restoration of gata1 level at 20 uM by in-situ hybridization analysis; in short: as §3
# Danio rerio [28] = organism: Danio rerio; experiment: Inhibition of COX2-mediated decrease in gata1 expression in heterozygous transgenic zebrafish embryo assessed as restoration of gata1 level at 20 uM by in-situ hybridization analysis; in short: as §3
# Danio rerio [29] = organism: Danio rerio; experiment: Inhibition of COX2 in heat-stimulated heterozygous transgenic zebrafish embryo assessed as MPO-positive granulocytic cell accumulation at 20 uM by in situ hybridization analysis; in short: as §2
# Danio rerio [30] = organism: Danio rerio; experiment: Inhibition of heat-induced AML1-ETO protein expression in heterozygous transgenic zebrafish embryo at 0.15 uM by Western blot analysis; format: functional, organism-based; in short: as §1
# Danio rerio [31] = organism: Danio rerio; conditions: 40 uM
# Danio rerio [32] = organism: Danio rerio; conditions: 40 uM; remark: listed apart in the source
# Danio rerio [33] = organism: Danio rerio; conditions: 40 uM; remark: listed apart in the source
# Danio rerio [34] = organism: Danio rerio; conditions: 40 uM; remark: listed apart in the source
smiles,measurement,setting,value
COc1ccc2c(c1)O[C@@H]1COc3cc(OC)c(OC)cc3[C@@H]1C2=O,inhibition of AML1-ETO protein expression (active/not active),Danio rerio [1],Active
CS(=O)(=O)Nc1ccc([N+](=O)[O-])cc1OC1CCCCC1,inhibition,Danio rerio [2],Active
same,inhibition,Danio rerio [3],inactive
same,inhibition,Danio rerio [4],inactive
same,inhibition,Danio rerio [5],inactive
same,inhibition,Danio rerio [6],Active
O=C1Nc2cc(Br)ccc2/C1=C1/Nc2ccccc2/C1=N\O [6BIO],Activity,Danio rerio [7],Toxic
same,inhibition,[8],Active
same,inhibition,[9],Active
same,inhibition,[10],Active
same,inhibition,[11],Active
CC(/C=C/C(=O)NO)=C\[C@@H](C)C(=O)c1ccc(N(C)C)cc1,inhibition,Danio rerio [12],inactive
same,inhibition,Danio rerio [13],inactive
Oc1ccc(Cl)cc1Cc1cc(Cl)ccc1O,inhibition of AML1-ETO protein expression (active/not active),Danio rerio [1],Active
CCCCC[C@H](O)/C=C/[C@H]1[C@H](O)CC(=O)[C@@H]1C/C=C\CCCC(=O)O,inhibition,Danio rerio [14],inactive
same,Activity,Danio rerio [15],inactive
same,inhibition,Danio rerio [16],Active
same,Activity,Danio rerio [17],Active
same,Activity,Danio rerio [18],inactive
same,Activity,Danio rerio [19],Active
same,inhibition,Danio rerio [20],inactive
same,Activity,Danio rerio [21],inactive
same,Activity,Danio rerio [22],inactive
C[C@@H]1C[C@@H]([C@H](O)CC2CC(=O)NC(=O)C2)C(=O)[C@@H](C)C1,Imax,Danio rerio [23],Active
same,inhibition,Danio rerio [24],Active
Oc1c(Cl)cc(Cl)cc1Sc1cc(Cl)cc(Cl)c1O,inhibition of AML1-ETO protein expression (active/not active),Danio rerio [1],Active
COc1ccc2c(c1)c(CC(=O)O)c(C)n2C(=O)c1ccc(Cl)cc1,inhibition,Danio rerio [25],inactive
same,inhibition,Danio rerio [26],inactive
same,inhibition,Danio rerio [27],Active
same,inhibition,Danio rerio [28],inactive
same,inhibition,Danio rerio [29],Active
C=C(C)[C@H]1Cc2c(ccc3c2O[C@@H]2COc4cc(OC)c(OC)cc4[C@@H]2C3=O)O1,inhibition,Danio rerio [30],Active
same,inhibition,Danio rerio [24],Active
CS(=O)(=O)Nc1ccc([N+](=O)[O-])cc1Oc1ccccc1,inhibition,Danio rerio [31],inactive
same,inhibition,Danio rerio [32],inactive
same,inhibition,Danio rerio [12],inactive
same,inhibition,Danio rerio [33],Active
same,inhibition,Danio rerio [13],inactive
same,inhibition,Danio rerio [34],inactive
O=c1oc2ccccc2c(O)c1Cc1c(O)c2ccccc2oc1=O,inhibition of AML1-ETO protein expression (active/not active),Danio rerio [1],inactive
